In ChEMBL document CHEMBL5370680, “Design and Biological Evaluation of Piperazine-Bearing Nitrobenzamide Hypoxia/GDEPT Prodrugs: The Discovery of CP-506” (ACS Med Chem Lett, 2023):

Tests used:
SiHa [1] = experiment: Antiproliferative activity against human SiHa cells assessed as inhibition of cell growth incubated for 4 hrs under anoxic condition and measured after 5 days regrowth under aerobic condition; assay type: functional, cell-based
How it was run: (§1)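 Low-density monolayer antiproliferative assay. Cells exposed to prodrug for 4 h under aerobic or anoxic conditions, then regrown aerobically for 5 days. IC50 is the concentration giving 50% growth inhibition versus untreated controls. Mean values reported, CV <20%.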

HCT-116 [2] = experiment: Antiproliferative activity against human HCT-116 cells expressing NfsA of Escherichia coli assessed as cell growth inhibition measured after 4 hrs; assay type: functional; details: HCT-116, 4 h
How it was run: (§2)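 Monolayer antiproliferative assay using wild-type cells and isogenic lines transfected with AKR1C3 or E. coli NfsA. Cells exposed to prodrug for 4 h, then regrown for 5 days. IC50 is 50% growth inhibition versus untreated controls. Mean values reported, CV <20%.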

HCT-116 [3] = experiment: Antiproliferative activity against human HCT-116 cells in three-dimensional cell culture multicellular layer expressing AKR1C3 assessed as fold change in plating efficiency at 10 uM; assay type: functional
How it was run: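 100% AKR1C3-expressing HCT116 MCLs, against wild-type HCT116 MCLs, exposed to 10 μM prodrug. Clonogenic plating efficiency measured. Fold change is the plating-efficiency ratio between wild-type and transfected MCLs. ≥3 independent experiments.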

HCT-116 [4] = experiment: Antiproliferative activity against human HCT-116 cells assessed as inhibition of cell growth incubated for 4 hrs under anoxic condition and measured after 5 days regrowth under aerobic condition; assay type: functional, cell-based; how it was run: as §1
[5] = Selectivity ratio of IC50 for antiproliferative activity against wild type human NCI-H1299 cells to IC50 for antiproliferative activity against human NCI-H1299 cells expressing AKR1C3; assay type: functional; details: time 4 hrs
How it was run: (§3)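 Ratio of mean IC50 in non-transfected wild-type cells to mean IC50 in the AKR1C3- or NfsA_Ec-transfected line. IC50 is from a 4 h prodrug exposure and 5 days' regrowth.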

SiHa [6] = experiment: Antiproliferative activity against human SiHa cells assessed as inhibition of cell growth incubated for 4 hrs under aerobic condition and measured after 5 days regrowth under aerobic condition; assay type: functional, cell-based; how it was run: as §1
HCT-116 [7] = experiment: Antiproliferative activity against human HCT-116 cells overexpressing cytochrome P450 oxidoreductase assessed as inhibition of cell growth incubated for 4 hrs under aerobic condition and measured after 5 days regrowth under aerobic condition; assay type: functional, cell-based; how it was run: as §1
NCI-H1299 [8] = experiment: Antiproliferative activity against wild type human NCI-H1299 cells assessed as cell growth inhibition measured after 4 hrs; assay type: functional, cell-based; details: NCI-H1299, 4 h; how it was run: as §2
NCI-H1299 [9] = experiment: Antiproliferative activity against human NCI-H1299 cells expressing NfsA of Escherichia coli assessed as cell growth inhibition measured after 4 hrs; assay type: functional; details: NCI-H1299, 4 h; how it was run: as §2
[10] = Toxicity in NIH-III nude mouse xenografted with human HCT-116 cells expressing NfsA of Escherichia coli assessed as body weight loss at 1000 micromol/kg, ip BID measured on day 6; assay type: organism-based; details: in vivo, 144 h, at 1000 µmol/kg, time 6 day
[11] = Selectivity ratio of IC50 for antiproliferative activity against human HCT-116 cells assessed as inhibition of cell growth under aerobic condition to IC50 for antiproliferative activity against human HCT-116 cells assessed as inhibition of cell growth under anoxic condition; assay type: functional
How it was run: (§4)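 Hypoxic cytotoxicity ratio is aerobic IC50 divided by anoxic IC50. Each IC50 comes from a 4 h drug exposure under aerobic or anoxic conditions, followed by 5 days' aerobic regrowth, relative to untreated controls.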

[12] = Selectivity ratio of IC50 for antiproliferative activity against wild type human HCT-116 cells to IC50 for antiproliferative activity against human HCT-116 cells expressing NfsA of Escherichia coli; assay type: functional; details: time 4 hrs; how it was run: as §3
HCT-116 [13] = experiment: Antiproliferative activity against human HCT-116 cells in three-dimensional cell culture multicellular layers assessed as log cell killing under aerobic condition at 100 uM; assay type: functional
How it was run: (§5)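 HCT116 three-dimensional multicellular layers exposed to 100 μM prodrug under aerobic or anoxic conditions. Clonogenic survivors per MCL counted. Log cell kill = log CS(control) − log CS(treated). Mean of ≥3 independent experiments.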

[14] = Selectivity ratio of IC50 for antiproliferative activity against human HCT-116 cells overexpressing cytochrome P450 oxidoreductase assessed as inhibition of cell growth under aerobic condition to IC50 for antiproliferative activity against human HCT-116 cells overexpressing cytochrome P450 oxidoreductase assessed as inhibition of cell growth under anoxic condition; assay type: functional; how it was run: as §4
[15] = Toxicity in NIH-III nude mouse xenografted with human HCT-116 cells expressing NfsA of Escherichia coli assessed as body weight loss at 1000 micromol/kg, ip BID measured on day 16; assay type: organism-based; details: in vivo, 384 h, dose 1000 µmol/kg, time 16 day
[16] = Octanol/water partition coefficient, log D of the compound at pH 7.4; assay type: physicochemical
How it was run: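 Octanol–water partition coefficient by shake-flask method at pH 7.4.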

[17] = Toxicity in NIH-III nude mouse xenografted with human HCT-116 cells expressing NfsA of Escherichia coli assessed as body weight loss at 1000 micromol/kg, ip BID; assay type: organism-based; details: in vivo, at 1000 µmol/kg
HCT-116 [18] = experiment: Antiproliferative activity against human HCT-116 cells expressing AKR1C3 assessed as cell growth inhibition measured after 4 hrs; assay type: functional, cell-based; details: HCT-116, 4 h; how it was run: as §2
[19] = Selectivity ratio of IC50 for antiproliferative activity against human SiHa cells assessed as inhibition of cell growth under aerobic condition to IC50 for antiproliferative activity against human SiHa cells assessed as inhibition of cell growth under anoxic condition; assay type: functional; how it was run: as §4
HCT-116 [20] = experiment: Antiproliferative activity against wild type human HCT-116 cells assessed as cell growth inhibition measured after 4 hrs; assay type: functional, cell-based; details: HCT-116, 4 h; how it was run: as §2
NCI-H1299 [21] = experiment: Antiproliferative activity against human NCI-H1299 cells expressing AKR1C3 assessed as cell growth inhibition measured after 4 hrs; assay type: functional, cell-based; details: NCI-H1299, 4 h; how it was run: as §2
HCT-116 [22] = experiment: Antiproliferative activity against human HCT-116 cells in three-dimensional cell culture multicellular layer expressing NfsA of Escherichia coli assessed as fold change in plating efficiency at 10 uM; assay type: functional
How it was run: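 Mixed MCLs of wild-type HCT116 with 3% NfsA_Ec-expressing cells, against 100% wild-type MCLs, exposed to 10 μM prodrug. Clonogenic plating efficiency measured. Fold change is the plating-efficiency ratio between wild-type and transfected MCLs. ≥3 independent experiments.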

HCT-116 [23] = experiment: Antiproliferative activity against human HCT-116 cells overexpressing cytochrome P450 oxidoreductase assessed as inhibition of cell growth incubated for 4 hrs under anoxic condition and measured after 5 days regrowth under aerobic condition; assay type: functional, cell-based; how it was run: as §1
HCT-116 [24] = experiment: Antiproliferative activity against human HCT-116 cells assessed as inhibition of cell growth incubated for 4 hrs under aerobic condition and measured after 5 days regrowth under aerobic condition; assay type: functional, cell-based; how it was run: as §1
[25] = Selectivity ratio of IC50 for antiproliferative activity against wild type human HCT-116 cells to IC50 for antiproliferative activity against human HCT-116 cells expressing AKR1C3; assay type: functional; details: time 4 hrs; how it was run: as §3
HCT-116 [26] = experiment: Antiproliferative activity against human HCT-116 cells in three-dimensional cell culture multicellular layers assessed as log cell killing under anoxic condition at 100 uM; assay type: functional; how it was run: as §5
[27] = Selectivity ratio of IC50 for antiproliferative activity against wild type human NCI-H1299 cells to IC50 for antiproliferative activity against human NCI-H1299 cells expressing NfsA of Escherichia coli; assay type: functional; details: time 4 hrs; how it was run: as §3
[28] = Metabolic stability in mouse liver microsome assessed as half life in presence of NADPH by LC-MS/MS analysis; assay type: ADME; details: liver microsomes
How it was run: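 Male mouse hepatic microsomes incubated with prodrug for 30 min, with or without NADPH cofactor. Percentage of parent compound remaining tracked from triplicate incubations. Half-life estimated from this loss.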

SMILES	IC50 (SiHa [1]) [µM]	IC50 (HCT-116 [2]) [µM]	fold change (FC) (HCT-116 [3])	IC50 (HCT-116 [4]) [µM]	Ratio IC50 [5]	IC50 (SiHa [6]) [µM]	IC50 (HCT-116 [7]) [µM]	IC50 (NCI-H1299 [8]) [µM]	IC50 (NCI-H1299 [9]) [µM]	Activity [10]	Ratio IC50 [11]	Ratio IC50 [12]	LCK (HCT-116 [13])	Ratio IC50 [14]	Activity [15]	logD [16]	Activity [17] [%]	IC50 (HCT-116 [18]) [µM]	Ratio IC50 [19]	IC50 (HCT-116 [20]) [µM]	also measured
CCN1CCN(C(=O)c2cc(N(CCBr)CCBr)c(S(=O)(=O)CC)cc2[N+](=O)[O-])CC1	23	0.186	0.9	27	1.2	253	60	67	0.552	<= 7%	5.3	511	2.3	21	Non-Toxic	2.1	< 10	62	11	95	IC50 (NCI-H1299 [21]): 54 µM; fold change (FC) (HCT-116 [22]): 5178; IC50 (HCT-116 [23]): 2.8 µM; IC50 (HCT-116 [24]): 142 µM; Ratio IC50 [25]: 1.5; LCK (HCT-116 [26]): 0.016; Ratio IC50 [27]: 121
CCN1CCN(C(=O)c2cc(N(CCBr)CCBr)c(S(C)(=O)=O)cc2[N+](=O)[O-])CC1	10	0.104	1.2	21	1	164	54	71	0.175	<= 7%	6.9	740	2.3	82	Non-Toxic	1.7	< 10	49	16	77	IC50 (NCI-H1299 [21]): 71 µM; fold change (FC) (HCT-116 [22]): 825; IC50 (HCT-116 [23]): 0.66 µM; IC50 (HCT-116 [24]): 145 µM; half-life [28]: 6.05 min; Ratio IC50 [25]: 1.6; LCK (HCT-116 [26]): 0.016; Ratio IC50 [27]: 406
